For one protein, Km, kcat and kcat/Km results are on record in ChEMBL document CHEMBL1240399.

Substrate in data set [1]: O=C(Cc1cccs1)N[C@@H]1C(=O)N2C(C(=O)O)=C(/C=C/c3ccc([N+](=O)[O-])cc3[N+](=O)[O-])CS[C@H]12
The data set can be described thus: (§1) Activity of Pseudomonas aeruginosa GES-13 beta lactamase assessed as hydrolysis by spectrometry. Summed up:
(§2)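 GES-13 expressed in E. coli(pB-ges13), released by sonication in 20 mM Tris pH 8.0, purified by Q-Sepharose (0–1 M NaCl gradient) then S-Sepharose after dialysis against 20 mM MES pH 6.0 (eluted 400–500 mM NaCl); >95% pure by SDS-PAGE. Hydrolysis of penicillin G, nitrocefin, cephalothin, cefotaxime, ceftazidime, aztreonam and imipenem followed spectrophotometrically; kinetic parameters derived.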

Substrate in data set [2]: C[C@@H](O)[C@H]1C(=O)N2C(C(=O)O)=C(SCCNC=N)C[C@H]12
Described as §1. Summed up: as §2

Substrate in data set [3]: CC1(C)S[C@@H]2[C@H](NC(=O)Cc3ccccc3)C(=O)N2[C@H]1C(=O)O
The data set is described as §1. Summed up: as §2

Substrate in data set [4]: CC(C)(O/N=C(\C(=O)N[C@@H]1C(=O)N2C(C(=O)[O-])=C(C[n+]3ccccc3)CS[C@H]12)c1csc(N)n1)C(=O)O
Described as §1. Summed up: as §2

Substrate in data set [5]: C[C@H]1[C@H](NC(=O)/C(=N\OC(C)(C)C(=O)O)c2csc(N)n2)C(=O)N1S(=O)(=O)O
Described as §1. Summed up: as §2

Substrate in data set [6]: CO/N=C(\C(=O)N[C@@H]1C(=O)N2C(C(=O)O)=C(COC(C)=O)CS[C@H]12)c1csc(N)n1
The description is as §1. The essentials: as §2

Substrate in data set [7]: O=C(Cc1cccs1)N[C@@H]1C(=O)N2C(C(=O)O)=C(/C=C/c3ccc([N+](=O)[O-])cc3[N+](=O)[O-])CS[C@H]12
The data set can be described thus: (§3) Ratio of Kcat/Km for Pseudomonas aeruginosa GES-13 beta lactamase assessed as hydrolysis by spectrometry. Summed up: as §2

Substrate in data set [8]: CC(=O)OCC1=C(C(=O)O)N2C(=O)[C@@H](NC(=O)Cc3cccs3)[C@H]2SC1
The description is as §3. Summed up:
as §2

Substrate in data set [9]: CC1(C)S[C@@H]2[C@H](NC(=O)Cc3ccccc3)C(=O)N2[C@H]1C(=O)O
The description is as §3. The essentials:
as §2

Substrate in data set [10]: CC(C)(O/N=C(\C(=O)N[C@@H]1C(=O)N2C(C(=O)[O-])=C(C[n+]3ccccc3)CS[C@H]12)c1csc(N)n1)C(=O)O
The description is as §3. The essentials:
as §2

Substrate in data set [11]: C[C@H]1[C@H](NC(=O)/C(=N\OC(C)(C)C(=O)O)c2csc(N)n2)C(=O)N1S(=O)(=O)O
The description is as §3. Summed up:
as §2

Substrate in data set [12]: CO/N=C(\C(=O)N[C@@H]1C(=O)N2C(C(=O)O)=C(COC(C)=O)CS[C@H]12)c1csc(N)n1
The description is as §3. The essentials: as §2

B1: Beta-lactamase GES-13 (Pseudomonas aeruginosa), D1MIX9 (protein)
chain: MRFIHALLLAGIAHSAYASEKLTFKTDLEKLEREKAAQIGVAIVDPQGEIVAGHRMAQRFAMCSTFKFPLAALVFERIDSGTERGDRKLSYGPDMIVKWSPATERFLASGHMTVLEAAQAAVQLSDNGATNLLLREIGGPAAMTQYFRKIGDSVSRLDRKEPEMNDNTPGDLRDTTTPIAMARTVAKVLYGGALTSTSTHTIERWLIGNQTGDATLRAGFPKDWVVGEKTGTCANGGRNDIGFFKAQERDYAVAVYTTAPKLSAVERDELVASVGQVITQLILSTDK
For the protein B1, the Km worked out at 197 µM in [1]; 139 µM in data set [3]; 229 µM in [4]; 405 µM in [5]; 63 µM in data set [6]. Moreover, the kcat in data set [1] is 29.3 s⁻¹; in [2] it was less than 0.01 s⁻¹; in [3] it was 13.5 s⁻¹; in [4] it was 30.4 s⁻¹; in [5], 35.6 s⁻¹; in data set [6], 69 s⁻¹. Further, the kcat/Km in data set [7] is 150000 M⁻¹ s⁻¹; in data set [8], 100000 M⁻¹ s⁻¹; in [9], 100000 M⁻¹ s⁻¹; in data set [10] it was 130000 M⁻¹ s⁻¹; in data set [11], 90000 M⁻¹ s⁻¹; in data set [12], 1.09e+06 M⁻¹ s⁻¹.
